Experimental data as given in publication PMC8256004 (ChemMedChem, 2020).

Legend:
K. pneum blaKPC-2 = format: cell-based, Klebsiella pneumoniae; conditions: compound at constant 10 μg/mL; FEP 0.12 to 128 μg/mL
Outline: (§1)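 CLSI broth microdilution. Cultures grown overnight in Mueller-Hinton broth, then diluted to a McFarland standard (OD600 0.224). Cefepime serially diluted from 128 to 0.12 μg/mL, with boronic acid test compound held constant at 10 μg/mL. Incubated overnight at 37 °C and MIC read the next day.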

KPC-2 β-lactamase = KPC-2 β-lactamase (Klebsiella pneumoniae, UniProt Q9F663); assay: Competition kinetics of KPC-2 inhibition with nitrocefin as substrate; format: biochemical
KPC-2 β-lactamase, sequence (Q9F663 25-293, looked up): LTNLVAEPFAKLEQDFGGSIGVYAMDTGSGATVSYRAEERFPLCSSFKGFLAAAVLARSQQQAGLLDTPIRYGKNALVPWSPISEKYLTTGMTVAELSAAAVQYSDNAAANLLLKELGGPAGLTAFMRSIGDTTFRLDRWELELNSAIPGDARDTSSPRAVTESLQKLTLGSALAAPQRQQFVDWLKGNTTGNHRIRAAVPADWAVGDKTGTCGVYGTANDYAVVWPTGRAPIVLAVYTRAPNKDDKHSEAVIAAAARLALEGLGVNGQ

KPC-Kpn = assay: Micro-broth dilution MIC of cefepime in combination with inhibitor, KPC-Kpn; format: cell-based, Klebsiella pneumoniae; conditions: for MIC of cefepime (FEP) in combination with compound, KPC-Kpn: compound at constant 10 μg/mL, FEP 0.12 to 128 μg/mL
Outline: as §1

| MIC of cefepime (FEP) in combination with compound, K. pneum blaKPC-2 (K. pneum blaKPC-2) | Ki (KPC-2 β-lactamase) | MIC of cefepime (FEP) in combination with compound, KPC-Kpn (KPC-Kpn) | MIC (KPC-Kpn; Klebsiella pneumoniae, read-out: MIC of cefepime (FEP) alone, KPC-Kpn) | SMILES |
| --- | --- | --- | --- | --- |
| 1 µg/mL | 20 ± 3 nM | 0.5 µg/mL |  | O=C(O)C[C@@H]1CC[C@H](NC(=O)Cc2cccs2)B(O)O1 [vaborbactam] |
| < 0.12 µg/mL |  | < 0.12 µg/mL |  | NC(=O)[C@@H]1CC[C@@H]2CN1C(=O)N2OS(=O)(=O)O [avibactam] |
|  |  |  | 32 µg/mL | CO/N=C(\C(=O)N[C@@H]1C(=O)N2C(C(=O)[O-])=C(C[N+]3(C)CCCC3)CS[C@H]12)c1csc(N)n1 [FEP, cefepime] |
